# Calls of active or inactive are those of the source. The calls are words filed in the database; no cut-off is given here.
# Columns and labels:
# [1] = system: NCI-H1299; assay: Effect on 235Gar-OVA expression in human H1299 cells at 10 uM incubated for 40 hrs by western blot analysis; type: functional; set-up: unit not given here
# Summary of the method: (§1)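 OVA or 235GAr-OVA constructs transiently transfected into H1299 cells, followed by 40 h exposure to 10 μM compound or DMSO. Whole-cell lysates immunoblotted with rabbit anti-OVA; signal normalized to GAPDH. Experiments repeated at least three times.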
# [2] = Displacement of TO from EB virus g4-EBNA1 mRNA measured after 5 mins by FID assay; set-up: species or system human gammaherpesvirus 4
# Summary of the method: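 g4-EBNA1 RNA annealed 95 °C 5 min in K100 buffer (10 mM KAsO2Me2, 100 mM KCl, 1 mM EDTA, 1% DMSO), then mixed with TO; final 0.25 μM RNA and 0.5 μM TO, ligand 0–2.5 μM. Fluorescence read after 5 min shaking (485/520 nm), in duplicate. Displacement = 100×(1−F/F0); DC50 interpolated from the curve.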
# [3] = system: NCI-H1299; assay: Effect on OVA expression in human H1299 cells at 10 uM incubated for 40 hrs by western blot analysis; type: functional; set-up: unit not given here; summary of the method: as §1
# [4] = system: human gammaherpesvirus 4; assay: Binding affinity to EBNA1 G4-quadruplex in human H1299 cells assessed as EB virus EBNA1 expression at 10 uM incubated for 40 hrs by western blot analysis; type: cell-based
# Summary of the method: (§2)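 H1299 cells in RPMI-1640 with 10% FBS at 37 °C, 5% CO2, transiently transfected with EBNA1 or EBNA1ΔGAr constructs, then treated with 10 μM compound (DMSO vehicle) for 40 h. Lysates taken 48 h post-transfection and western blotted with anti-EBNA1 (OT1X). Levels normalized to GAPDH; at least three repeats.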
# [5] = system: human gammaherpesvirus 4; assay: Binding affinity to EB virus F-g4-EBNA1 mRNA assessed as increase in melting temperature at 1 uM by fluorescence method
# [6] = system: human gammaherpesvirus 4; assay: Binding affinity to EBNA1 G4-quadruplex in human H1299 cells assessed as EB virus EBNA1 deleted GAr expression at 10 uM incubated for 40 hrs by western blot analysis; type: cell-based; summary of the method: as §2
# [7] = organism: Homo sapiens; assay: Binding affinity to […] assessed as increase in melting temperature at 1 uM by fluorescence method
# Summary of the method: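 F-25TAG-T telomeric DNA (5'-FAM/3'-TAMRA) melted with 1 μM ligand in K-100 buffer (10 mM LiAsO2Me2, 100 mM KCl, pH 7.3). Heating 25–95 °C at 0.5 °C/min. ΔTm derived from first-derivative Tm maxima relative to the no-ligand run.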
# [8] = Binding affinity to […] (unknown origin) assessed as increase in melting temperature at 1 uM by fluorescence method
# Summary of the method: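 Labeled F-myc22-T DNA (5'-FAM/3'-TAMRA) melted with 1 μM ligand in K-1 buffer (10 mM LiAsO2Me2, 1 mM KCl, 99 mM LiCl, pH 7.3). Ramp 0.5 °C/min from 25 to 95 °C. Tm taken from first-derivative maxima and ΔTm calculated versus ligand-free control.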
IC50 [2],ΔTm [5],ΔTm [7],Activity [5],ΔTm [8],SMILES,Activity [1],Activity [3],Activity [4],Activity [6]
930 nM,< 10 °C,,,,C[n+]1ccc(/C=N/NC(=O)c2ccc3ccc(C(=O)N/N=C/c4cc[n+](C)cc4)nc3n2)cc1.[I-].[I-],112,99,inactive,inactive
2320 nM,< 10 °C,,,,C[n+]1ccc(/C=N/NC(=O)c2cccc(C(=O)N/N=C/c3cc[n+](C)cc3)n2)cc1.[I-].[I-],106,93,inactive,inactive
740 nM,,15 to 30 °C,Active,15 to 30 °C,CC[n+]1cccc2cc(/C=N/NC(=O)c3cccc(C(=O)N/N=C/c4ccc5c(ccc[n+]5CC)c4)n3)ccc21.[I-].[I-],86,98,inactive,inactive
340 nM,20 to 30 °C,15 to 30 °C,,15 to 30 °C,O=C(N/N=C/c1cc[n+](Cc2ccccc2)c2ccccc12)c1ccc2ccc3ccc(C(=O)N/N=C/c4cc[n+](Cc5ccccc5)c5ccccc45)nc3c2n1.[Br-].[Br-],96,114,inactive,inactive
1090 nM,,15 to 30 °C,Active,15 to 30 °C,O=C(N/N=C/c1ccc2c(ccc[n+]2Cc2ccccc2)c1)c1ccc2ccc(C(=O)N/N=C/c3ccc4c(ccc[n+]4Cc4ccccc4)c3)nc2n1.[Br-].[Br-],104,108,inactive,inactive
800 nM,,15 to 30 °C,Active,15 to 30 °C,CC[n+]1cccc2cc(/C=N/NC(=O)c3ccc4ccc(C(=O)N/N=C/c5ccc6c(ccc[n+]6CC)c5)nc4n3)ccc21.[I-].[I-],82,111,inactive,inactive
740 nM,,,,,C[n+]1ccc(/C=N/NC(=O)c2cc(C(=O)N/N=C/c3cc[n+](C)c4ccccc34)ncn2)c2ccccc21.[I-].[I-],89,103,inactive,inactive
> 2500 nM,,,,,C[n+]1ccc(/C=N/NC(=O)c2cc(C(=O)N/N=C/c3cc[n+](C)cc3)ncn2)cc1.[I-].[I-],80,92,inactive,inactive
1240 nM,,,,,O=C(N/N=C/c1cc[n+](Cc2ccccc2)c2ccccc12)c1cc(C(=O)N/N=C/c2cc[n+](Cc3ccccc3)c3ccccc23)ncn1.[Br-].[Br-],108,106,inactive,inactive
610 nM,,15 to 30 °C,Active,15 to 30 °C,C[n+]1ccc(/C=N/NC(=O)c2ccc3ccc(C(=O)N/N=C/c4cc[n+](C)c5ccccc45)nc3n2)c2ccccc21.[I-].[I-],95,100,inactive,inactive
320 nM,10 to 20 °C,15 to 30 °C,,15 to 30 °C,C[n+]1ccc(/C=N/NC(=O)c2ccc3ccc4ccc(C(=O)N/N=C/c5cc[n+](C)cc5)nc4c3n2)cc1.[I-].[I-],78,76,Active,Active
> 2500 nM,,,,,O=C(N/N=C/c1ccc2c(ccc[n+]2Cc2ccccc2)c1)c1cc(C(=O)N/N=C/c2ccc3c(ccc[n+]3Cc3ccccc3)c2)ncn1.[Br-].[Br-],139,137,Active,Active
